Columns and labels:
[1] = Drug exposure in of Isobutyl 1-[8-Methoxy-5-(1-oxo-3H-isobenzofuran-5-yl)-[1,2,4]-triazolo[1,5-a]pyridin-2-yl]cyclopropanecarboxylate dosed Gottingen mini pig assessed as ratio of drug level to total AUC at 0.5 to 2 mg/kg, iv measured up to 24 hrs by LC-MS/MS analysis; assay type: ADME, organism-based, Sus scrofa domesticus; conditions: in vivo, dose 0.5-2 mg/kg
[2] = Half life in mini pig whole blood at 0.1 uM by LC-MS/MS analysis; assay type: ADME, tissue-based, Sus scrofa domesticus
[3] = Clearance in human hepatocytes at 10 uM by UPLC/TOF-MS analysis; assay type: ADME, cell-based, Hepatocyte
[4] = Half life in human keratinocytes at 1 uM by LC-MS/MS analysis; assay type: ADME, cell-based, Keratinocyte
How it was run: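 Plated human epidermal keratinocytes (1 × 10⁴ cells/well) with 1 μM compound in duplicate for up to 24 h; sampled at 0, 1, 2, 4, 24 h, acetonitrile precipitation, LC-MS/MS. Controls in growth medium. Half-life reported.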

[5] = Half life in human whole blood at 0.1 uM by LC-MS/MS analysis; assay type: ADME, tissue-based
[6] = Drug exposure in Isobutyl 1-[8-Methoxy-5-(1-oxo-3H-isobenzofuran-5-yl)-[1,2,4]-triazolo[1,5-a]pyridin-2-yl]cyclopropanecarboxylate dosed cynomolgus monkey assessed as ratio of drug level to total AUC; assay type: ADME, organism-based, Macaca fascicularis; conditions: in vivo
How it was run: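 Blood was drawn at 0.25–24 h after infusion start and 6, 12, 24 h after infusion end into EDTA-K3, then plasma stabilized with ascorbic acid. LC-MS/MS quantification of parent and metabolites; noncompartmental PK.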

[7] = AUC (0 to 24 hrs) in human patient with atopic dermatitis at 0.25% dosed topically as lipid cream; assay type: ADME, organism-based; set-up: time < 24 hr, dose 0.25 %; conditions: in vivo, topical or ocular
[8] = Drug exposure in of Isobutyl 1-[8-Methoxy-5-(1-oxo-3H-isobenzofuran-5-yl)-[1,2,4]-triazolo[1,5-a]pyridin-2-yl]cyclopropanecarboxylate dosed Sprague-Dawley rat assessed as ratio of drug level to total AUC at 0.075 mg/kg, iv measured up to 30 mins by LC-MS/MS analysis; assay type: ADME, organism-based; conditions: in vivo, 0.5 h
How it was run: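 Male Sprague Dawley rats (n = 3) received a single iv injection of 0.075 mg/kg (50 μg/mL, 1.5 mL/kg) in 20% cyclodextrin. Blood was taken from the tongue vein at 1, 3, 6, 9, 12, 15 and 30 min into lithium-heparin, diluted 1:1 with heparin water, and analysed by LC-MS/MS for parent and metabolites.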

[9] = Cmax in cynomolgus monkey at 30 mg/kg, sc dosed as single administration; assay type: ADME, organism-based, Macaca fascicularis; set-up: route subcutaneous, dose 30 mg/kg; conditions: in vivo, read-out: Cmax
How it was run: (§1)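 Single subcutaneous dose of 30 mg/kg.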

[10] = Cmax in human patient with atopic dermatitis at 0.25% dosed topically as lipid cream; assay type: ADME, organism-based; set-up: dose 0.25 %; conditions: in vivo, topical or ocular
[11] = Half life in rat whole blood at 0.1 uM by LC-MS/MS analysis; assay type: ADME, tissue-based
[12] = AUC (0 to 24 hrs) in cynomolgus monkey at 30 mg/kg, sc dosed as single administration; assay type: ADME, organism-based, Macaca fascicularis; set-up: time < 24 hr, route subcutaneous, dose 30 mg/kg; conditions: in vivo; how it was run: as §1
[13] = Drug exposure in skin of Gottingen mini pig at 0.1% dosed topically as monoglyceride cream measured after 24 hrs by LC-MS/MS analysis; assay type: ADME, organism-based, Sus scrofa domesticus, Skin of body; conditions: in vivo, topical_or_ocular
How it was run: (§2)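 Female Göttingen minipigs received single topical application of 1 or 2.5 mg/g monoglyceride cream at 10 μL/cm² over 4 cm² of belly/flank; excess removed. At 24 h sites were tape stripped (2 + 10 strips), 8 mm punch biopsies were taken and snap frozen, then homogenized, acetonitrile precipitated and analysed by LC-MS/MS; n = 2.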

[14] = Drug exposure in skin of Gottingen mini pig at 0.25% dosed topically as monoglyceride cream measured after 24 hrs by LC-MS/MS analysis; assay type: ADME, organism-based, Sus scrofa domesticus, Skin of body; conditions: in vivo, topical_or_ocular; how it was run: as §2
[15] = Drug exposure in human assessed as ratio of drug level to total AUC at 0.25% of Isobutyl 1-[8-Methoxy-5-(1-oxo-3H-isobenzofuran-5-yl)-[1,2,4]-triazolo[1,5-a]pyridin-2-yl]cyclopropanecarboxylate dosed via topical administration in lipid cream; assay type: ADME, organism-based; conditions: in vivo, topical_or_ocular
[16] = Clearance in mini pig hepatocytes at 10 uM by UPLC/TOF-MS analysis; assay type: ADME, cell-based, Sus scrofa domesticus, Hepatocyte; conditions: read-out: CLH
[17] = Clearance in human liver microsomes at 0.5 uM incubated for 40 mins in presence of NADPH by LC-MS/MS analysis; assay type: ADME, Microsome; conditions: read-out: CLH
How it was run: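 Human liver microsomes (0.5 mg/mL) with 1 mM NADPH and 0.5 μM test compound, incubated for 40 min. Samples were taken before NADPH and at 5, 10, 20, 40 min, quenched with cold acetonitrile containing internal standard, and analysed by LC-MS/MS. Control incubations in buffer and without NADPH. Apparent clearance was calculated from depletion.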

Phosphodiesterase 4 = Phosphodiesterase 4 (Homo sapiens, UniProt P27815+Q08499+Q07343+Q08493); experiment: Inhibition of PDE4 (unknown origin); assay type: protein assay
[18] = Drug metabolism in rat whole blood assessed as 4-[2-(1-Carboxycyclopropyl)-8-methoxy-[1,2,4]triazolo[1,5-a]-pyridin-5-yl]-2-(hydroxymethyl)benzoic Acid formation at 0.1 uM measured up to 120 mins by LC-MS/MS analysis; assay type: ADME, tissue-based; conditions: 2 h
[19] = Half life in cynomolgus monkey whole blood at 0.1 uM by LC-MS/MS analysis; assay type: ADME, tissue-based, Macaca fascicularis
[20] = Phototoxicity in mouse 3T3 cells; assay type: cell-based
TK6 = experiment: Genotoxicity in human TK6 cells in absence of S9 fraction by GreenScreen assay; assay type: toxicity, cell-based

Drug uptake [1]	half-life at 0.1 µM [2]	CLhep predicted at 10 µM [3]	half-life at 1 µM [4]	half-life at 0.1 µM [5]	Drug uptake [6]	AUC(0-t) at 24 h [7]	Drug uptake [8]	Cmax [9]	Cmax [10]	half-life at 0.1 µM [11]	AUC(0-t) at 24 h [12]	Drug uptake [13]	Drug uptake [14]	Drug uptake [15]	CLint scaled at 10 µM [16]	CLint scaled at 0.5 µM [17]	IC50 (Phosphodiesterase 4)	Structure (SMILES)	also measured
23%	> 1 h	< 5.2 mL/min/kg	> 12 h	> 1 h	13%	24.7 ng·h/mL	14%	407 ng/mL	1.89 ng/mL	> 1 h	1300 ng·h/mL	3 µM	6 µM	71%	< 10 mL/min/kg	< 11 mL/min/kg	–	COc1ccc(-c2ccc(C(=O)O)c(CO)c2)n2nc(C3(C(=O)O)CC3)nc12	–
–	–	–	–	–	–	–	–	–	–	–	–	–	–	–	–	–	1.7 nM	COc1ccc(C(=O)Cc2c(Cl)cncc2Cl)n2nc(C3CC3)nc12	–
–	–	–	–	–	–	–	–	–	–	–	–	14 µM	26 µM	–	–	–	2.8 nM	CCCNC(=O)COc1c(C(=O)Cc2c(Cl)cncc2Cl)ccc(OC)c1OC	–
15%	> 1 h	13 mL/min/kg	> 12 h	> 1 h	36%	4.18 ng·h/mL	26%	749 ng/mL	0.299 ng/mL	0.567 h	932 ng·h/mL	0.6 µM	2 µM	12%	21 mL/min/kg	> 167 mL/min/kg	–	COc1ccc(-c2ccc(C(=O)O)c(CO)c2)n2nc(C3(C(=O)OCC(C)C)CC3)nc12	Drug metabolism [18]: Metabolite_Detected; half-life at 0.1 µM [19]: > 1 h
–	–	–	–	–	–	–	–	–	–	–	–	–	–	–	–	–	100 nM	COc1ccc(C(=O)Cc2c(Cl)cncc2Cl)n2ncnc12	–
–	–	–	> 12 h	0.217 h	–	–	–	–	–	–	–	–	–	–	–	> 200 mL/min/kg	–	CC[C@@H](C)OC(=O)C1(c2nc3c(OC)ccc(-c4ccc5c(c4)COC5=O)n3n2)CC1	Activity [20]: Toxic
55%	> 1 h	5.2 mL/min/kg	> 12 h	> 1 h	45%	5.18 ng·h/mL	55%	71.7 ng/mL	0.355 ng/mL	> 1 h	208 ng·h/mL	< 0.1 µM	< 0.1 µM	15%	< 11 mL/min/kg	< 16 mL/min/kg	–	COc1ccc(-c2ccc3c(c2)COC3=O)n2nc(C3(C(=O)O)CC3)nc12	–
–	–	–	> 12 h	0.167 h	–	–	–	–	–	–	–	–	–	–	–	97 mL/min/kg	–	COc1ccc(-c2ccc3c(c2)COC3=O)n2nc(C3(C(=O)OC4CCOCC4)CC3)nc12	Activity (TK6): Toxic

Reference: ChEMBL document CHEMBL4673252, “Discovery and Early Clinical Development of Isobutyl 1-[8-Methoxy-5-(1-oxo-3H-isobenzofuran-5-yl)-[1,2,4]triazolo[1,5-a]pyridin-2-yl]cyclopropanecarboxylate (LEO 39652), a Novel "Dual-Soft" PDE4 Inhibitor for Topical Treatment of Atopic Dermatitis” (J Med Chem, 2020)
